Results from ChEMBL document CHEMBL1157127, “Aplysinopsin analogs: Synthesis and anti-proliferative activity of substituted (Z)-5-(N-benzylindol-3-ylmethylene)imidazolidine-2,4-diones” (Bioorg Med Chem, 2010).

Assays:
Type in all cases: functional, cell-based
A549 = assay: Antiproliferative activity against human A549 cells after 24 hrs by trypan blue exclusion assay; details: A549, 24 h
Procedure, shortened: (§1)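 Cells from ATCC. MCF-7 and MDA-231 grown in DMEM with 10% FBS and 1% L-glutamine; A549 and H460 in RPMI 1640 with glutamine, glucose, HEPES, sodium pyruvate and 10% FBS; all at 37 °C, 5% CO2. Treated 24 h at 1, 5, 10, 20 and 40 µM, with DMSO vehicle control. Viability by trypan blue dye exclusion, mean ± SD of four wells.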

NCI-H460 = assay: Antiproliferative activity against human H460 cells after 24 hrs by trypan blue exclusion assay; details: NCI-H460, 24 h; procedure, shortened: as §1
MCF7 = assay: Antiproliferative activity against human MCF7 cells after 24 hrs by trypan blue exclusion assay; details: MCF7, 24 h; procedure, shortened: as §1
[1] = Antiproliferative activity against human MDA231 cells after 24 hrs by trypan blue exclusion assay; details: MDA-MB-231, 24 h; procedure, shortened: as §1

Compound	IC50 (A549)	IC50 (NCI-H460)	IC50 (MCF7)	IC50 [1]
O=C1NC(=O)/C(=C/c2cn(Cc3ccc(F)cc3)c3ccccc23)N1	27.8 µM	16.3 µM	22.3 µM	32.8 µM
Cc1ccc(Cn2cc(/C=C3\NC(=O)NC3=O)c3ccccc32)cc1	34.8 µM	26.1 µM	20.2 µM	22.1 µM
O=C1NC(=O)/C(=C/c2cn(Cc3ccccc3)c3ccc(Cl)cc23)N1	29.7 µM	26.9 µM	9.2 µM	18 µM
O=C1NC(=O)/C(=C/c2cn(Cc3ccccc3Br)c3ccccc23)N1	39.5 µM	16.9 µM	4.4 µM	21.8 µM
Cc1ccc2c(c1)c(/C=C1\NC(=O)NC1=O)cn2Cc1ccccc1	27.7 µM	14.6 µM	5.2 µM	20.1 µM
O=C1NC(=O)/C(=C/c2cn(Cc3ccccc3)c3ccc(Br)cc23)N1	> 40 µM	> 40 µM	7.6 µM	12.4 µM
O=C1NC(=O)/C(=C/c2cn(Cc3ccc([N+](=O)[O-])cc3)c3ccccc23)N1	> 40 µM	> 40 µM	10.9 µM	23.3 µM
N#Cc1ccc(Cn2cc(/C=C3\NC(=O)NC3=O)c3ccccc32)cc1	> 40 µM	19.1 µM	14.1 µM	17.6 µM
COC(=O)c1ccc(Cn2cc(/C=C3\NC(=O)NC3=O)c3ccccc32)cc1	> 40 µM	30.8 µM	15.4 µM	18.4 µM
COc1ccc(Cn2cc(/C=C3\NC(=O)NC3=O)c3cc(Br)ccc32)cc1	25.2 µM	22.3 µM	16.4 µM	23.2 µM
O=C1NC(=O)/C(=C/c2cn(Cc3ccc(Cl)cc3)c3ccccc23)N1	25.4 µM	25.4 µM	21.4 µM	25.3 µM
O=C1NC(=O)/C(=C/c2cn(Cc3ccccc3)c3ccccc23)N1	> 40 µM	14.2 µM	27.3 µM	15.7 µM
COc1ccc2c(c1)c(/C=C1\NC(=O)NC1=O)cn2Cc1ccccc1	> 40 µM	28.4 µM	7.2 µM	7 µM
O=c1[nH]cc(F)c(=O)[nH]1 [FLUOROURACIL]	5.4 µM	2.7 µM	15.2 µM	3.5 µM
